Source: ChEMBL document CHEMBL4613298, “GPBAR1 Activation by C6-Substituted Hyodeoxycholane Analogues Protect against Colitis” (ACS Med Chem Lett, 2020)
Calls of active or inactive are those of the source. The calls are words filed in the database; no cut-off is given here.

How the values were obtained:
[1] = tested on: Mus musculus; assay: Antiinflammatory activity in Gpbar1 (+/+) TNBS-induced C57BL/6NCrl mouse model of colitis assessed as reduction in TNFalpha mRNA expression at 30 mg/kg, po by RT-PCR analysis; type: functional, organism-based
In short: (§1)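 Gpbar1+/+ and Gpbar1–/– mice given TNBS alone or with test agent at 30 mg/kg; colon samples analysed by RT-PCR for relative mRNA of Il-1β, Il-6, Tnf-α, Il-10 and Gpbar1.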

[2] = tested on: Mus musculus; assay: Anti-colitis activity in Gpbar1 (+/+) TNBS-induced C57BL/6NCrl mouse model of colitis assessed as colon damage at 30 mg/kg, po by H and E staining analysis; type: functional, organism-based
In short: (§2)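 Gpbar1+/+ and Gpbar1–/– mice given TNBS alone or with test agent at 30 mg/kg; body weight change and CDAI followed over the colitis course; colon sections H&E stained (10× magnification); n = 5 per group.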

[3] = target: T1, G-protein coupled bile acid receptor 1 (Homo sapiens) (UniProt Q8TDU6); assay: Agonist activity at GPBAR1 receptor in human THP1 cells assessed as reduction in LPS-induced IL-1beta expression at 10 uM after 18 hrs by RT-PCR analysis; type: cell-based; conditions: THP-1
T1 sequence (whole entry): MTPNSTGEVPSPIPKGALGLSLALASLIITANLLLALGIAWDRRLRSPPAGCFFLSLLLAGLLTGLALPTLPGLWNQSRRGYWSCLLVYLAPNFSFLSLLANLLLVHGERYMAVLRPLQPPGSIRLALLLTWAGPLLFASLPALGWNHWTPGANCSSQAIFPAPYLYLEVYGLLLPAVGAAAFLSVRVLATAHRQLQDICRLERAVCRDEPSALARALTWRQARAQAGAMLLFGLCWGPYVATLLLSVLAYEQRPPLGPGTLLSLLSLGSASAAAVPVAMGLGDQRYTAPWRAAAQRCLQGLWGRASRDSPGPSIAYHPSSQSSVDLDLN
In short: (§3)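 THP1 monocytic/macrophage cells primed with LPS, then coincubated with or without test agent at 10 μM; expression of cytokine genes (IL-1β, IL-6, TNF-α, IL-10) measured.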

[4] = tested on: Mus musculus; assay: Effect on IL-1beta mRNA expression in Gpbar1 deficient TNBS-induced C57BL/6NCrl mouse model of colitis harboring […] expression at 30 mg/kg, po by RT-PCR analysis; type: functional, organism-based; in short: as §1
[5] = target: T1, G-protein coupled bile acid receptor 1 (Homo sapiens); assay: Agonist activity at GPBAR1 receptor in human THP1 cells assessed as reduction in LPS-induced IL-6 expression at 10 uM after 18 hrs by RT-PCR analysis; type: cell-based; conditions: THP-1; in short: as §3
[6] = tested on: Mus musculus; assay: Effect on IL-10 mRNA expression in Gpbar1 deficient TNBS-induced C57BL/6NCrl mouse model of colitis harboring […] expression at 30 mg/kg, po by RT-PCR analysis; type: functional, organism-based; in short: as §1
[7] = tested on: Mus musculus; assay: Anti-colitis activity in Gpbar1 (+/+) TNBS-induced C57BL/6NCrl mouse model of colitis assessed as effect on body weight loss at 30 mg/kg, po; type: functional, organism-based; in short: as §2
[8] = tested on: Mus musculus; assay: Anti-colitis activity in Gpbar1 (+/+) TNBS-induced C57BL/6NCrl mouse model of colitis assessed as decrease in Clinical Disease activity index at 30 mg/kg, po; type: functional, organism-based; in short: as §2
[9] = tested on: Mus musculus; assay: Antiinflammatory activity in Gpbar1 (+/+) TNBS-induced C57BL/6NCrl mouse model of colitis assessed as reduction in IL-1beta mRNA expression at 30 mg/kg, po by RT-PCR analysis; type: functional, organism-based; in short: as §1
[10] = species on record: Homo sapiens; assay: Selectivity index, ratio of transactivation of human GPBAR1 receptor expressed in HEK293T cells assessed as maximum receptor activation at 10 uM to transactivation of human FXR (unknown origin) expressed in HepG2 cells co-expressing pSG5RXR/pGL4.70 assessed as maximum receptor activation at 10 uM; type: cell-based
In short: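 Ratio of percent activity at GPBAR1 (HEK-293T, CRE-luciferase, 10 μM, vs TLCA 10 μM) to percent activity at FXR (HepG2, IR1-luciferase, 10 μM, vs CDCA 10 μM). Both taken from the same triplicate experiment.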

[11] = tested on: Mus musculus; assay: Anti-colitis activity in Gpbar1 (-/-) TNBS-induced C57BL/6NCrl mouse model of colitis assessed as colon damage at 30 mg/kg, po by H and E staining analysis; type: functional, organism-based; in short: as §2
[12] = tested on: Mus musculus; assay: Effect on IL-6 mRNA expression in Gpbar1 deficient TNBS-induced C57BL/6NCrl mouse model of colitis harboring assessed as reduction in IL-6 mRNA expression at 30 mg/kg, po by RT-PCR analysis; type: functional, organism-based; in short: as §1
[13] = target: T1, G-protein coupled bile acid receptor 1 (Homo sapiens); assay: Agonist activity at GPBAR1 receptor in human THP1 cells assessed as reduction in LPS-induced TNFalpha expression at 10 uM after 18 hrs by RT-PCR analysis; type: cell-based; conditions: THP-1; in short: as §3
[14] = tested on: Mus musculus; assay: Effect on TNFalpha mRNA expression in Gpbar1 deficient TNBS-induced C57BL/6NCrl mouse model of colitis harboring […] expression at 30 mg/kg, po by RT-PCR analysis; type: functional, organism-based; in short: as §1
[15] = tested on: Mus musculus; assay: Antiinflammatory activity in Gpbar1 (+/+) TNBS-induced C57BL/6NCrl mouse model of colitis assessed as reduction in IL-6 mRNA expression at 30 mg/kg, po by RT-PCR analysis; type: functional, organism-based; in short: as §1
[16] = tested on: Mus musculus; assay: Anti-colitis activity in Gpbar1 (-/-) TNBS-induced C57BL/6NCrl mouse model of colitis assessed as decrease in Clinical Disease activity index at 30 mg/kg, po; type: functional, organism-based; in short: as §2
[17] = target: T2, Bile acid receptor (Homo sapiens) (UniProt Q96RI1); assay: Transactivation of FXR (unknown origin) expressed in HepG2 cells co-expressing pSG5RXR/pGL4.70 assessed as maximum receptor activation at 10 uM after 18 hrs by IR1 driven dual renilla-luciferase reporter gene assay relative to relative to CDCA; type: cell-based
T2 sequence (whole entry): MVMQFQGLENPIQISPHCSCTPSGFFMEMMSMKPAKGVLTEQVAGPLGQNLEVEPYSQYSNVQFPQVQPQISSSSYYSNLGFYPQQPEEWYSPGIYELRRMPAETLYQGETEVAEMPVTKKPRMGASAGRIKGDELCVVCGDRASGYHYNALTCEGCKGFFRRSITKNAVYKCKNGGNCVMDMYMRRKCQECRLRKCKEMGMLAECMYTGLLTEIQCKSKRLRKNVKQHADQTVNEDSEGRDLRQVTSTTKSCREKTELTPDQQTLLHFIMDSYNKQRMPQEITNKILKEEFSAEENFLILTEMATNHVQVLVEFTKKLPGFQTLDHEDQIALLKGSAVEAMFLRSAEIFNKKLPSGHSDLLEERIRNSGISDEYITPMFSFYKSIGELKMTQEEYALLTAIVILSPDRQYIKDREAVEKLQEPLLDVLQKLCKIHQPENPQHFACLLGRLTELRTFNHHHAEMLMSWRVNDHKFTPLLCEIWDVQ
In short: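 FXR reporter assay in HepG2 cells transfected with FXR and an IR1-driven luciferase reporter, compound at 10 μM. Efficacy is maximal IR1 transactivation relative to CDCA (10 μM). One experiment, triplicate.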

[18] = tested on: Mus musculus; assay: Antiinflammatory activity in Gpbar1 (+/+) TNBS-induced C57BL/6NCrl mouse model of colitis assessed as increase in IL-10 mRNA expression at 30 mg/kg, po by RT-PCR analysis; type: functional, organism-based; in short: as §1
[19] = target: T1, G-protein coupled bile acid receptor 1 (Homo sapiens); assay: Transactivation of human GPBAR1 receptor expressed in HEK293T cells assessed as maximum receptor activation at 10 uM after 18 hrs by cAMP response element driven renilla-luciferase dual reporter gene assay relative to TLCA; type: functional, cell-based; conditions: HEK-293T
In short: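 HEK-293T cells transfected with GPBAR1 and a CRE-driven luciferase reporter, exposed to compound at 10 μM. Efficacy is maximal CRE transactivation as percent of that caused by TLCA (10 μM). One experiment, triplicate.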

[20] = Aqueous solubility of compound in pH 7.4 PBS/MeOH at 10 mM after 24 hrs by LC-MS analysis; type: physicochemical; conditions: buffer, pH 7.4, 24 h, 10000 µM
[21] = tested on: Mus musculus; assay: Anti-colitis activity in Gpbar1 (-/-) TNBS-induced C57BL/6NCrl mouse model of colitis assessed as effect on body weight loss at 30 mg/kg, po; type: functional, organism-based; in short: as §2
[22] = target: T1, G-protein coupled bile acid receptor 1 (Homo sapiens); assay: Agonist activity at GPBAR1 receptor in LPS-stimulated human THP1 cells assessed as increase in IL-10 expression at 10 uM after 18 hrs by RT-PCR analysis; type: cell-based; conditions: THP-1; in short: as §3

## CC[C@]1(O)C[C@H]2[C@@H]3CC[C@H]([C@H](C)CC#N)[C@@]3(C)CC[C@@H]2[C@@]2(C)CC[C@@H](O)C[C@@H]12
[1]
  Activity: Active
[2]
  Activity: Active
[3]
  Activity: Active
[4]
  Activity: inactive
[5]
  Activity: Active
[6]
  Activity: inactive
[7]
  Activity: Active
[8]
  Activity: Active
[9]
  Activity: Active
[10]
  Selectivity Index: 8.2
[11]
  Activity: inactive
[12]
  Activity: inactive
[13]
  Activity: Active
[14]
  Activity: inactive
[15]
  Activity: Active
[16]
  Activity: inactive
[17]
  max activation: 12.3%
[18]
  Activity: Active
[19]
  max activation: 101%
[20]
  solubility: Soluble
[21]
  Activity: inactive
[22]
  Activity: Active
